Source: ChEMBL document CHEMBL1126265, “Novel 5-HT3 antagonists: indol-3-ylspiro(azabicycloalkane-3,5'(4'H)-oxazoles)” (J Med Chem, 1992)

Experiments:
[1] = target: T1, Serotonin 3 (5-HT3) receptor (Rattus norvegicus, UniProt P35563+Q9JJ16); assay: Displacement of [3H]Q-ICS-205-930 from 5-hydroxytryptamine 3 receptor recognition sites in rat brain membranes; assay type: cell membranes
T1 sequence (P35563 whole entry): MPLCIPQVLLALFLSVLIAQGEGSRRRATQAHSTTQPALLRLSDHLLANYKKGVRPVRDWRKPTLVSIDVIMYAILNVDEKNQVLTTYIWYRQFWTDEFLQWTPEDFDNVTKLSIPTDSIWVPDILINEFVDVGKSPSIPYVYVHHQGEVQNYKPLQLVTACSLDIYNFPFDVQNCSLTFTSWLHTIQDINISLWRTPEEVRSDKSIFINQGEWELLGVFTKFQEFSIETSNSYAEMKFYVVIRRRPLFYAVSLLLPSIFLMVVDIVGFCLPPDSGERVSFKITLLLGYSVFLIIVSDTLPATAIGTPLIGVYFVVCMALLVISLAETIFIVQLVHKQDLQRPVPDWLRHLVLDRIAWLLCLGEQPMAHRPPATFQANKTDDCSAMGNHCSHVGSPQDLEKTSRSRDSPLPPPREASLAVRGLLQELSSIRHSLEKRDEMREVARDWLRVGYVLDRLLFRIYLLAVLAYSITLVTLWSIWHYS
T1 sequence (Q9JJ16 whole entry): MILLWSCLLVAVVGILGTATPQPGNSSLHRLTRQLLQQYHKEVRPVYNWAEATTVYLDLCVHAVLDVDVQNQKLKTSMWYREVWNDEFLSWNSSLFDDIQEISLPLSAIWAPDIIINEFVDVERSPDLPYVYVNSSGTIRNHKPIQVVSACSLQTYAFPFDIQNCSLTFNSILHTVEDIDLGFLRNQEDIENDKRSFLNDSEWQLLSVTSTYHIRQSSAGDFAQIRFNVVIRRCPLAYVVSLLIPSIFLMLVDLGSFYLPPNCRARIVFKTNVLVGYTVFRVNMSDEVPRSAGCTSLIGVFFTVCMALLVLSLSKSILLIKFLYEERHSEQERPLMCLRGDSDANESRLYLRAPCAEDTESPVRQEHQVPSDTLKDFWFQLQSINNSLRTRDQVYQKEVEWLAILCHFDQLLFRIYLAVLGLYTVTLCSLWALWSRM
Outline: (§1)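 Value reported as mean ± SEM where n ≥ 3 independent determinations; where no SEM is given, mean of two independent determinations, individual values typically within ±10% of the mean.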

[2] = target: T1, Serotonin 3 (5-HT3) receptor; assay: Compound was evaluated for the displacement of [3H]Q-ICS-205-930 from 5-HT3 recognition sites in rat brain membranes; assay type: cell membranes; outline: as §1

Compound	IC50 [1] [nM]	IC50 [2] [nM]
Cn1cc(C2=NCC3(CN4CCC3CC4)O2)c2cc([N+](=O)[O-])ccc21 (stereo not given)	229	
Cn1cc(C2=NCC3(C[N+]4([O-])CCC3CC4)O2)c2ccccc21 (stereo not given)	2630	
c1ccc2c(C3=NCC4(CN5CCC4CC5)O3)c[nH]c2c1 (stereo not given)	4.79	
Cn1cc(C2=NCC3(CN4CCC3CC4)O2)c2cc(F)ccc21 (stereo not given)	14.8	
CN1[C@@H]2CC[C@H]1C[C@@H](OC(=O)c1c[nH]c3ccccc13)C2 [TROPISETRON]		1.26
COc1ccc2c(c1)c(C1=NCC3(CN4CCC3CC4)O1)cn2C (stereo not given)	263	
Cn1cc(C2=NC[C@@]3(C[N@@]4CC[C@@H]3C4)O2)c2ccccc21	3.47	
COc1cccc(C2=NCC3(CN4CCC3CC4)O2)c1 (stereo not given)	407	
Cn1cc(C2=NCC3(CN4CCC3CC4)O2)c2cc(O)ccc21 (stereo not given)	195	
Cc1cccc2c(C3=NCC4(CN5CCC4CC5)O3)cn(C)c12 (stereo not given)	8.91	
CN1CCC2(CC1)CN=C(c1cn(C)c3ccccc13)O2	158	
C#CCn1cc(C2=NCC3(CN4CCC3CC4)O2)c2ccccc21 (stereo not given)	6.17	
Cn1cc(C2=NCC3(CN4CCC3CC4)O2)c2ccccc21 (stereo not given)	3.16	
c1ccc2c(C3=NCC4(CN5CCC4CC5)O3)[nH]nc2c1 (stereo not given)	26.3	
Cn1c(I)c(C2=NCC3(CN4CCC3CC4)O2)c2ccccc21 (stereo not given)	26.9	
Cn1cc(C2=NC[C@@]3(CN4CCC3CC4)O2)c2ccccc21	2.57	
Cn1cc(C2=NCC3(CC4CCC(C3)[N+]4(C)C)O2)c2ccccc21 (stereo in doubt; 22c)	5.01	
Cn1cc(C2=NCC3(CCN4CCCC3C4)O2)c2ccccc21 (stereo not given)	1.12	

Compound	IC50 [1] [nM]	IC50 [2] [nM]
CN1C2CCC1CC1(CN=C(c3cn(C)c4ccccc34)O1)C2 (stereo in doubt; 22b)	4.57	
Cn1cc(C2=NCC3(CN4CCC3CC4)O2)c2cc(N)ccc21 (stereo not given)	575	
c1ccc2c(C3=NCC4(CN5CCC4CC5)O3)csc2c1 (stereo not given)	26.9	
CC(=O)c1c(C2=NCC3(CN4CCC3CC4)O2)c2ccccc2n1C (stereo not given)	6.46	
CCn1cc(C2=NCC3(CN4CCC3CC4)O2)c2ccccc21 (stereo not given)	13.5	
Cn1cc(C2=NCC3(CC4CCC(C3)[N+]4(C)C)O2)c2ccccc21 (stereo in doubt; 22e)	3.31	
Cn1cc(C2=NCC3(CC4CCC(C3)N4)O2)c2ccccc21 (stereo not given)	11.2	
c1ccc2c(c1)c(C1=NCC3(CN4CCC3CC4)O1)cn2CC1CC1 (stereo not given)	13.2	
Cn1cc(C2=NC[C@]3(C[N@@]4CC[C@@H]3C4)O2)c2ccccc21	3.09	
Cc1ccc2c(c1)c(C1=NCC3(CN4CCC3CC4)O1)cn2C (stereo not given)	132	
CN1C2CCC1CC1(CN=C(c3cn(C)c4ccccc34)O1)C2 (stereo in doubt; 22d)	6.31	
Cn1c([Si](C)(C)C)c(C2=NCC3(CN4CCC3CC4)O2)c2ccccc21 (stereo not given)		155
Cn1cc(C2=NCC3(C[N+]4(C)CCC3CC4)O2)c2ccccc21 (single isomer, unassigned; 22o)	10.2	
C=CCn1cc(C2=NCC3(CN4CCC3CC4)O2)c2ccccc21 (stereo not given)	7.94	
Cn1cc(C2=NC[C@]3(CN4CCC3CC4)O2)c2ccccc21	2.88	
Cn1cc(C2=NCC3(CC4CCC(C3)N4Cc3ccccc3)O2)c2ccccc21 (stereo not given)	174	
Cn1cc(C2=NCC3(C[N+]4(C)CCC3CC4)O2)c2ccccc21 (single isomer, unassigned; 22n)	42.7	
